From ChEMBL document CHEMBL2074359, “Structural requirements for determining the substrate affinity of peptide transporters PEPT1 and PEPT2” (Pflugers Arch, 2000)
Peptide text beside a SMILES is read from it.

Legend:
[1] = target: T1, Solute carrier family 15 member 2 (Rattus norvegicus, UniProt Q63424); assay: TP_TRANSPORTER: inhibition of Gly-Sar uptake in PEPT2-expressing LLC-PK1 cells; type: functional, cell-based
T1 sequence (Q63424 whole entry): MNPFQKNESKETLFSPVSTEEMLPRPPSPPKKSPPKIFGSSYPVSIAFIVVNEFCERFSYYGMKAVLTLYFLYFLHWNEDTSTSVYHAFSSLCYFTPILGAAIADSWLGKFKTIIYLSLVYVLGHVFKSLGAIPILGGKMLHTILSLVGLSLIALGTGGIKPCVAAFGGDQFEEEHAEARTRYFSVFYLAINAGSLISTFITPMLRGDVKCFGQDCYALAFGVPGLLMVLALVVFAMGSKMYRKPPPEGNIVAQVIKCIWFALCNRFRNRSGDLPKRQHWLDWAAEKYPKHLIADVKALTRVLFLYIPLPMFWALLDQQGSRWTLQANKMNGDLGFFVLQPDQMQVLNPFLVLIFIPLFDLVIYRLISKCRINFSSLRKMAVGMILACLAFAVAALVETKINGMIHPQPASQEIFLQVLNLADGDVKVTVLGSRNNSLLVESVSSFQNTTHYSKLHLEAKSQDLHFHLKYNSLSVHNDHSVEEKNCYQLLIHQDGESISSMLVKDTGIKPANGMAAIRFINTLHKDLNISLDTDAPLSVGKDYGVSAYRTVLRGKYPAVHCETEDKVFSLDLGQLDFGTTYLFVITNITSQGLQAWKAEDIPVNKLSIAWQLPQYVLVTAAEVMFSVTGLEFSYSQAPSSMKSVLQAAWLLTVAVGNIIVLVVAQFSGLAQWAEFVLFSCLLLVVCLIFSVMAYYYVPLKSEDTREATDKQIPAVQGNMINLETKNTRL
Procedure, shortened: (§1)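 LLC-PK1 cells stably carrying rat PEPT2 cDNA, grown 6 days in DMEM with 10% FBS. Monolayers were incubated 15 min at 37°C with [14C]glycylsarcosine (20 µM, pH 6.0) alone or with inhibitor, mostly 1–10000 µM. Uptake was normalized to Bradford protein, with control as 100%. IC50 came from nonlinear regression and Ki from Cheng–Prusoff. Two monolayers per concentration, four for control.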

[2] = target: T2, Solute carrier family 15 member 1 (Rattus norvegicus, UniProt P51574); assay: TP_TRANSPORTER: inhibition of Gly-Sar uptake in PEPT1-expressing LLC-PK1 cells; type: functional, cell-based
T2 sequence (P51574 whole entry): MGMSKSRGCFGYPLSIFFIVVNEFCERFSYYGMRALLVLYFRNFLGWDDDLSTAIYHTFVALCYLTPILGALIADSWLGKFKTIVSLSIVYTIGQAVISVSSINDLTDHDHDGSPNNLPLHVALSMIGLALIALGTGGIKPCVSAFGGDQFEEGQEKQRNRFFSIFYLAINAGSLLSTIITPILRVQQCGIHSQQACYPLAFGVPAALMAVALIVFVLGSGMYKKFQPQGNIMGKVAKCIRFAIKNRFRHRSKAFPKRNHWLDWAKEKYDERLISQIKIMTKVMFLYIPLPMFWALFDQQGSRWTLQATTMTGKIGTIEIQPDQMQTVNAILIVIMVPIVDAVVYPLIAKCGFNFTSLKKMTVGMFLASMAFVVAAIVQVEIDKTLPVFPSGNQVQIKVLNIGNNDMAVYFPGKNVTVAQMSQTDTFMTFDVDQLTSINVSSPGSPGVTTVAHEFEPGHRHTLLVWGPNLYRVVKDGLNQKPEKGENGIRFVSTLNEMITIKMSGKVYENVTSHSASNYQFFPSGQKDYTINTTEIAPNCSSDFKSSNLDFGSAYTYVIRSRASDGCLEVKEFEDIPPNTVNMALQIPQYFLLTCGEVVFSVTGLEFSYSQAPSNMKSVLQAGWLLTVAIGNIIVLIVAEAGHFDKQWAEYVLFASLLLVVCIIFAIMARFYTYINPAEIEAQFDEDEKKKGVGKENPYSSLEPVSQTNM
Procedure, shortened: as §1, with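 “PEPT1” for “PEPT2”, “10–20000” for “1–10000”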

Ki [1] [µM]	Ki [2] [µM]	SMILES
2200	13000	CNCC(=O)NCC(=O)O
230	2200	NCC(=O)CCC(=O)O [AMINOLEVULINIC ACID]
210	2200	NCCCC[C@H](NC(=O)CN)C(=O)O (H-Gly-Lys-OH)
66	8000	NCCC(=O)N[C@@H](Cc1cnc[nH]1)C(=O)O [CARNOSINE]
29	610	NCC(=O)NCC(=O)N[C@@H](Cc1ccccc1)C(=O)O (H-Gly-Gly-Phe-OH)
28000	> 50000	N[C@@H](CC(=O)NCC(=O)O)C(=O)O
7900	4400	NCCCCCCCC(=O)O
2000	13000	O=C(O)CNC(=O)[C@@H]1CCCN1 (H-Pro-Gly-OH)
18	1500	CC(C)C[C@H](NC(=O)[C@@H](O)[C@H](N)Cc1ccccc1)C(=O)O [UBENIMEX]
14	210	NCC(=O)N[C@@H](Cc1ccc(O)cc1)C(=O)O (H-Gly-Tyr-OH)
17	150	CSCC[C@H](N)C(=O)N[C@@H](C)C(=O)O (H-Met-Ala-OH)
22	270	NCC(=O)N[C@@H](CC(N)=O)C(=O)O (H-Gly-Asn-OH)
21	910	NCCCC[C@H](N)C(=O)NCC(=O)O (H-Lys-Gly-OH)
96	8000	NCCCC[C@H](NC(=O)[C@@H](N)CCCCN)C(=O)O
160	1300	NCC(=O)NCC(=O)NCC(=O)O [GLYCYLGLYCYLGLYCINE]
46	830	N[C@@H](CC(=O)O)C(=O)NCC(=O)O (H-Asp-Gly-OH)
60	300	NCC(=O)N[C@@H](CC(=O)O)C(=O)O (H-Gly-Asp-OH)
42	860	NCC(=O)NCC(=O)O (H-Gly-Gly-OH)
6	110	CC(C)C[C@H](NC(=O)CN)C(=O)O
8	190	CC(C)C[C@H](NC(=O)CN)C(=O)N[C@@H](Cc1ccc(O)cc1)C(=O)O (H-Gly-Leu-Tyr-OH)
8	170	NCC(=O)N[C@@H](Cc1ccccc1)C(=O)O (H-Gly-Phe-OH)
10000	24000	CSCC[C@H](NC=O)C(=O)N[C@@H](C)C(=O)O (HELM PEPTIDE1{[O=C[*:2]].M.A}$$$$V2.0)
39	1400	NCC(=O)N[C@@H](Cc1c[nH]cn1)C(=O)O (H-Gly-His-OH)
7	1400	NCC(=O)N[C@@H](Cc1c[nH]c2ccccc12)C(=O)O (H-Gly-Trp-OH)
7	220	N[C@@H](Cc1ccccc1)C(=O)NCC(=O)O (H-Phe-Gly-OH)
150	990	N[C@@H](CC(=O)O)C(=O)N[C@@H](CC(=O)O)C(=O)O (H-Asp-Asp-OH)
29	61	C[C@H](N)C(=O)Nc1ccc([N+](=O)[O-])cc1
